Results reported in ChEMBL document CHEMBL4321838, “Drug Design Targeting T-Cell Factor-Driven Epithelial-Mesenchymal Transition as a Therapeutic Strategy for Colorectal Cancer” (J Med Chem, 2019).
In brackets after ≈: the same amount, converted by molar mass. Activity calls are given as the source filed them.

Tests used:
SW-620 [1] = experiment: Anticlonogenic activity against human SW620 cells assessed as loss of cancer stem cell stemness by measuring inhibition of colony formation at 10 uM incubated for 24 hrs followed by replating and measured after 7 days by clonogenic assay; format: functional, cell-based
SW-620 [2] = experiment: Antiinvasive activity in human SW620 organoids transduced with NucLight-Red virus assessed as inhibition of cell invasion at 10 uM incubated for 72 hrs and measured after 72 hrs by matrigel based fluorescence analysis; format: functional
How it was run: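 NucLight-Red-labelled SW620 organoids treated 72 h at 10 μM in 0.1% DMSO, then dissociated. 5,000 live cells per well seeded in 50% Matrigel in the upper chamber of a migration plate, 0.5% FBS above and 20% FBS below. Invading cells tracked by bottom-side fluorescence over days, six replicates per condition.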

[3] = target: T1, DNA topoisomerase 2-alpha (Homo sapiens, UniProt P11388); experiment: Inhibition of human topoisomerase 2alpha mediated decatenation at 30 uM using kDNA as susbtrate preincubated for 20 mins followed by substrate and ATP addition and measured after 1 hr by ethidium bromide staining based gel electrophoresis method relative to control
How it was run: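 Human TOP2A (3 U) preincubated 20 min at 37 °C with compound at 30 μM in 1.2% DMSO. Reaction started with 2 mM ATP and 35 ng kDNA and run 1 h at 37 °C. Products resolved on 0.8% agarose in TBE with 0.2 μg/mL ethidium bromide; decatenated bands compared with vehicle.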

[4] = target: T1, DNA topoisomerase 2-alpha; experiment: Inhibition of topoisomerase 2alpha dependent TCF transcription in human SW620 organoids transduced with TOPflash luminescent reporter after 72 hrs by luciferase based TOPFlash reporter gene assay
How it was run: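 SW620 cells stably carrying pCDH-TOPflash-luc grown as organoids: 5,000 cells per U-bottom well in phenol red-free RPMI with 5% FBS and 2% Matrigel, 72 h. Inhibitor then applied 72 h. One-Glo luciferase and CellTiter-Glo 3D added 1:1. Luciferase signal normalised to viability, then to DMSO controls.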

SW-620 [5] = experiment: Cytotoxicity against human SW620 organoids assessed as cell death with loss of membrane integrity after 72 hrs by CellTox Green assay; format: functional, cell-based; conditions: SW-620, 72 h
How it was run: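 SW620 tumor organoids exposed 72 h to inhibitor over 0–40 μM together with CellTox Green Express (0.5X). Whole-well mean fluorescence imaged (ex 488, em 500–550 nm). Normalised to lysis buffer as 0% viability and 0.4% DMSO as 100% viability.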

[6] = target: T1, DNA topoisomerase 2-alpha; experiment: Inhibition of topoisomerase 2alpha in human SW620 organoids transfected with VimPro-GFP reporter assessed as reversion of epithelial-mesenchymal transition by measuring reduction in vimentin expression up to 40 uM after 72 hrs by Hoechst 33342 staining based GFP reporter gene assay
How it was run: (§1)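 SW620 cells stably carrying VimPro-GFP or EcadPro-mCherry (puromycin selected) grown as organoids and dosed 72 h. Stained with 16 μM Hoechst 33342 for 1 h and imaged as 15 z-layers, 26.5 μm apart. Nuclei segmented and GFP- or mCherry-positive cells counted above background thresholds. Percent positive cells normalised to DMSO.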

[7] = target: T1, DNA topoisomerase 2-alpha; experiment: Inhibition of topoisomerase 2alpha in human SW620 organoids transfected with EcadPro-RFP reporter assessed as reversion of epithelial-mesenchymal transition by measuring increase in E-cadherin expression up to 40 uM after 72 hrs by Hoechst 33342 staining based mCherryRFP reporter gene assay; how it was run: as §1
SW-620 [8] = experiment: Induction of apoptosis in human SW620 organoids assessed as increase in cleaved caspase 3/7 level at 40 uM after 72 hrs by caspase-glo 3/7 luminescence assay relative to control; format: functional
How it was run: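 SW620 cells, 2,000 per well in 384-well ultra-low attachment plates with 2% Matrigel, grown 72 h into organoids, then dosed 72 h. Caspase-Glo 3/7 reagent added 1:1 and shaken 30 min; luminescence read. Staurosporine served as positive control and 0.4% DMSO as negative control.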

[9] = Aqueous solubility of compound in PBS at 1 mg after 18 hrs by UV based analysis; format: physicochemical
How it was run: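 Undissolved material removed by centrifugation at 5,000g for 45 min. UV absorption compared with a fully saturated 1-propanol solution; solubility derived by linear regression.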

[10] = Half life in CD-1 mouse microsomes measured up to 1 hr by LC-MS analysis; format: ADME, Microsome
How it was run: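 Female CD-1 mouse liver microsomes (0.5 mg/mL), substrate 1 μg/mL and 1.5 mM NADPH in 0.1 M phosphate buffer pH 7.4 at 37 °C. Samples taken from 0 to 60 min and quenched with an equal volume of acetonitrile. Parent compound remaining measured by LC-MS/MS without internal standard.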

[11] = Cmax in CD-1 mouse at 50 mg/kg, ip by LC-MS/MS analysis; format: ADME, organism-based; design: dose 50 mg/kg, route intraperitoneal; conditions: in vivo
How it was run: (§2)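 Female CD-1 mice, single IP injection at 50 mg/kg in 100% DMSO. Sampling from 0.25 to 24 h, three mice per time point (21 per compound). Heparinised blood was spun to plasma, mixed 1:1 with acidified acetonitrile (0.1% formic acid or 0.1% TFA depending on compound), centrifuged, then measured by LC-MS/MS.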

[12] = Tmax in CD-1 mouse at 50 mg/kg, ip by LC-MS/MS analysis; format: ADME, organism-based; conditions: in vivo; how it was run: as §2
Mus musculus = experiment: Apparent volume of drug distribution in CD-1 mouse at 50 mg/kg, ip by LC-MS/MS analysis; format: ADME, organism-based; conditions: in vivo; how it was run: as §2
[13] = AUC(0 to t) in CD-1 mouse at 50 mg/kg, ip by LC-MS/MS analysis; format: ADME, organism-based; conditions: in vivo; how it was run: as §2
[14] = Clearance in CD-1 mouse at 50 mg/kg, ip by LC-MS/MS analysis; format: ADME, organism-based; conditions: in vivo; how it was run: as §2
[15] = Half life of terminal disposition phase in CD-1 mouse at 50 mg/kg, ip by LC-MS/MS analysis; format: ADME, organism-based; conditions: in vivo, read-out: t1/2lambda (converted); how it was run: as §2
SW-620 [16] = experiment: Induction of early stage cell death in human SW620 organoids transfected with EcadPro-RFP reporter assessed as loss of RFP reporter activity at 40 uM at after 72 hrs by Hoechst 33342 staining based mCherryRFP reporter gene assay; conditions: sw-620, 72 h
[17] = Metabolic stability in CD-1 mouse inactive microsomes incubated for 1 hr by LC-MS/MS analysis; format: ADME, Microsome
[18] = Metabolic stability in CD-1 mouse active microsomes assessed as CYP450-mediated oxidative phase 1 metabolite formation measured up to 60 mins by LC-MS/MS analysis; format: ADME; conditions: 1 h
[19] = Drug metabolism in CD-1 mouse active microsomes assessed as CYP450-mediated oxidative phase 1 metabolite formation by LC-MS/MS analysis
SW-620 [20] = experiment: Cytotoxicity against human SW620 organoids assessed as growth inhibition at 10 uM after 72 hrs by brightfield imaging of organoid volume

T1 sequence (P11388 whole entry): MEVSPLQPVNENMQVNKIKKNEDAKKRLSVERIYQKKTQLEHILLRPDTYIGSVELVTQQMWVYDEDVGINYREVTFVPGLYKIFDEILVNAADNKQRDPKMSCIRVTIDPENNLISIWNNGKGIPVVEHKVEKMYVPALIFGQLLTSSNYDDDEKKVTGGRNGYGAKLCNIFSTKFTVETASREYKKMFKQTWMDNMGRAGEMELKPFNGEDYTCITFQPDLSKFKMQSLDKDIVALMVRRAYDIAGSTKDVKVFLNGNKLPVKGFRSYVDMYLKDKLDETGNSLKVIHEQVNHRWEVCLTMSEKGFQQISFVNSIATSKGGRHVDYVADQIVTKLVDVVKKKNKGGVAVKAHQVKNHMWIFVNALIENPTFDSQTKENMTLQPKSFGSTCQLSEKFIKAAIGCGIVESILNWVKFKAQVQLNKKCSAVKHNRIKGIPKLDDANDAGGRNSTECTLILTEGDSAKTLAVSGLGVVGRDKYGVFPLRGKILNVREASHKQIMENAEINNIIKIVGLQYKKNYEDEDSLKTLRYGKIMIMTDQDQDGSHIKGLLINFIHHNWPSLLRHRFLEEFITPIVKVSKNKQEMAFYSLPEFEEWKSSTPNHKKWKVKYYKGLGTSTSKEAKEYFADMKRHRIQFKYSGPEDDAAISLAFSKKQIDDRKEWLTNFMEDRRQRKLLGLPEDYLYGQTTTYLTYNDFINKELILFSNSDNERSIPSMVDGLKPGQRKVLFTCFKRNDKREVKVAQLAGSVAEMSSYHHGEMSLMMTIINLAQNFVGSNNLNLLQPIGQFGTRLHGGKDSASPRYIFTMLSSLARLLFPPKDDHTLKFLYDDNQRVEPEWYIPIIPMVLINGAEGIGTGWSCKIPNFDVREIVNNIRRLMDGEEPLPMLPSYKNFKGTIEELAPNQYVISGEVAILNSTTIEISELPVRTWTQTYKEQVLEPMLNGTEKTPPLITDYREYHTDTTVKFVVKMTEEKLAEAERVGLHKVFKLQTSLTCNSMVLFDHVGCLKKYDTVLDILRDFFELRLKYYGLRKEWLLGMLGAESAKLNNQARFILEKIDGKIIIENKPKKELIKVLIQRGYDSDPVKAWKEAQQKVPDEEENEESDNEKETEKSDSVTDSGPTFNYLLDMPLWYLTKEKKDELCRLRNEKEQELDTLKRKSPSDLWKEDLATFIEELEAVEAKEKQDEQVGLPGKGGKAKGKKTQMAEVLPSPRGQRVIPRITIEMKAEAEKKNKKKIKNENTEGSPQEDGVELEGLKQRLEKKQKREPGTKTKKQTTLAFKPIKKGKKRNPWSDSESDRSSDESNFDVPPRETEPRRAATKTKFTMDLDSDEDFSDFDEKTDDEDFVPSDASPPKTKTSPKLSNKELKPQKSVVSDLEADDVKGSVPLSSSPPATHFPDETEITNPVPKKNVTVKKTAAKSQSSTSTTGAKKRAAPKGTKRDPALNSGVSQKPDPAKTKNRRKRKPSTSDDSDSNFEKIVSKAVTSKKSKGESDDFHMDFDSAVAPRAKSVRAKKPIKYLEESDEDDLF

inhibition [3]: 90%
IC50 [4]: 0.7 µM
inhibition [6]: Active
inhibition [7]: Active
solubility thermodynamic at 18 h [9]: 1520 µg/mL (≈ 3.69 mM)
t1/2 [10]: 8.53 min
Cmax [11]: 10900 ng/mL
Tmax [12]: 15 min
Vz (Mus musculus): 34 L/kg
AUC(0-t) [13]: 13000 ng·h/mL
CL/F [14]: 62.2 mL/min/kg
half-life [15]: 379 min
Stability [17]: Stable
Drug metabolism [18]: Metabolite_Detected
Drug metabolism [19]: Metabolite_Notdetected
Structure (SMILES): O=C(CCN1CCOCC1)Nc1ccc2c(-c3cc(F)ccc3O)ccnc2c1O
inhibition (SW-620 [1]): Active
inhibition (SW-620 [2]): Active
EC50 (SW-620 [5]): 16 µM
fold change (FC) (SW-620 [8]): 9
Activity (SW-620 [16]): Active
growth inhibition (GI) (SW-620 [20]): Active
